Results of several laboratories.

Structure (SMILES)	target or system	assay	conditions	measurement	result
O=c1cc(CSc2ccc(N=Cc3ccccc3[N+](=O)[O-])cc2)occ1O		ABTS scavenging, absorbance		IC50	42.6 µM
CC(C)C[C@H](NC(=O)[C@H](CCCCN)NC(=O)[C@H](Cc1c[nH]c2ccccc12)NC(=O)[C@H](CCCCN)NC(=O)[C@H](CCCCN)NC(=O)[C@H](CC(C)C)NC(=O)[C@H](Cc1ccccc1)NC(=O)[C@H](CCCCN)NC(=O)[C@H](CCC(=O)O)NC(=O)[C@H](CC(C)C)NC(=O)[C@H](CC(C)C)NC(=O)[C@H](CCCCN)NC(=O)[C@@H](N)CCCNC(=N)N)C(N)=O	A549	cell growth or viability, MTT	24 h	IC50	76 µM
N#C[Se]Cc1cc(=O)oc2cc(O)ccc12	A549	cell growth or viability, SRB		GI50	28 µM
O=c1cc(CSc2ccc(N=Cc3ccc(O)cc3)cc2)occ1O		ABTS scavenging, absorbance		IC50	20.3 µM
Cc1c(Cl)c(=O)oc2cc(OCCCC[Se]C#N)ccc12	A549	cell growth or viability, SRB		GI50	12 µM
CC[C@H](C)[C@H](NC(=O)[C@H](CCCNC(=N)N)NC(=O)[C@H](CCCNC(=N)N)NC(=O)[C@H](CCSC)NC(=O)[C@H](CCCNC(=N)N)NC(=O)[C@H](CCCNC(=N)N)NC(=O)[C@H](CCCNC(=N)N)NC(=O)[C@H](CC(C)C)NC(=O)[C@H](CCCNC(=N)N)NC(=O)CNC(=O)[C@H](Cc1c[nH]c2ccccc12)NC(=O)[C@@H](N)CCSC)C(=O)N[C@@H](CCCCN)C(N)=O	A549	cell growth or viability, MTT	24 h	IC50	> 500 µM
N.N.[Cl][Pt][Cl]	WSU-NHL	cell growth or viability, ATP luminescence	10 µM, 72 h	inhibition	100%
c1ccc(Oc2ccc(Nc3c4c(nc5ccccc35)CCC4)cc2)cc1	Leishmania donovani	parasite growth	40 µM, intracellular, amastigote	inhibition	96%
COc1ccccc1C=Nc1ccc(SCc2cc(=O)c(O)co2)cc1		ABTS scavenging, absorbance		IC50	21.4 µM
O=C(Nc1ccc(Cl)cc1)Nc1cccc(-c2cn(Cc3ccc(Br)cc3)nn2)c1	A549	cell growth or viability, CCK-8	50 µM, 72 h	viability	123%
O=c1cc(CSc2ccc(N=Cc3ccccc3C(F)(F)F)cc2)occ1O		ABTS scavenging, absorbance		IC50	39.8 µM
CCOc1ccc(Nc2c3c(nc4ccccc24)CCC3)cc1	Leishmania donovani	parasite growth	33.33 µM, promastigote	inhibition	81%
